Data on 15 compounds can be found in ChEMBL document CHEMBL2331504, “New pyrazole derivatives containing 1,2,4-triazoles and benzoxazoles as potent antimicrobial and analgesic agents” (2013).

SMILES strings stand for the structures. Values after ≈ are worked out from the molar mass of the structure shown.

What is called inhibition in vivo is how much of the control response was suppressed. Higher therefore signals a response far below the control. One may read the MIC as the least concentration at which growth counts as inhibited.

Format in all cases: functional
Experiment [1] relates to Rattus norvegicus. Description: Analgesic activity against Wistar albino rat at 200 mg/kg, ip measured immediately after 120 mins post compound treatment by tail flick method (reference value: 2.22 +/- 0.07 %). As to conditions: 2 h, route intraperitoneal, read-out: INH. (In general: Thermal pain tests record how soon the animal reacts.)
In experiment [2] the test system is Rattus norvegicus. Description: Analgesic activity against Wistar albino rat at 200 mg/kg, ip measured immediately after 60 mins post compound treatment by tail flick method (reference value: 4.18 +/- 0.13 %). As to conditions: 1 h, route intraperitoneal, read-out: INH.
The test system of experiment [3] is Rattus norvegicus. Description: Analgesic activity against Wistar albino rat at 200 mg/kg, ip measured immediately after 30 mins post compound treatment by tail flick method (reference value: 4.20 +/- 0.12 %). The note with it: 0.5 h, route intraperitoneal.
In experiment [4] the test system is Rattus norvegicus. Description: Analgesic activity against Wistar albino rat at 200 mg/kg, ip measured immediately after compound administration by tail flick method (reference value: 1.9 +/- 0.12 %). As to conditions: route intraperitoneal, read-out: INH.
In experiment [5] the test system is Candida albicans. Description: Antimicrobial activity against Candida albicans after 16 hrs by serial dilution method. An outline of the steps: (§1)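 Tube broth serial dilution in trypticase soya broth, from 1 mg/mL DMF stocks. Cultures were grown 6 h at 37 °C, adjusted to a McFarland standard, then diluted to a 10^5 cfu/mL inoculum. Tubes were incubated 16 h at 37 °C, alongside inoculum and broth controls and ceftriaxone or fluconazole reference. MIC was read as the tubes showing no visible growth.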

In experiment [6] the test system is Pseudomonas aeruginosa. Description: Antimicrobial activity against Pseudomonas aeruginosa after 16 hrs by serial dilution method. In outline:
as §1

Experiment [7] deals with Escherichia coli. Description: Antimicrobial activity against Escherichia coli after 16 hrs by serial dilution method. An outline of the steps:
as §1

For experiment [8], the system named is Bacillus subtilis. Description: Antimicrobial activity against Bacillus subtilis after 16 hrs by serial dilution method. An outline of the steps:
as §1

Experiment [9] has as its system Staphylococcus aureus. Description: Antimicrobial activity against Staphylococcus aureus after 16 hrs by serial dilution method. An outline of the steps:
as §1

Experiment [10] concerns Rattus norvegicus. Description: Analgesic activity against Wistar albino rat at 2 mg/kg, ip measured immediately after 120 mins post compound treatment by tail flick method (reference value: 2.22 +/- 0.07 %). As to conditions: 2 h, route intraperitoneal.
Experiment [11] concerns Rattus norvegicus. Description: Analgesic activity against Wistar albino rat at 2 mg/kg, ip measured immediately after 60 mins post compound treatment by tail flick method (reference value: 4.18 +/- 0.13 %). As to conditions: 1 h, route intraperitoneal.
Experiment [12] deals with Rattus norvegicus. Description: Analgesic activity against Wistar albino rat at 2 mg/kg, ip measured immediately after 30 mins post compound treatment by tail flick method (reference value: 4.20 +/- 0.12 %). As to conditions: 0.5 h, route intraperitoneal.
In experiment [13] the test system is Rattus norvegicus. Description: Analgesic activity against Wistar albino rat at 2 mg/kg, ip measured immediately after compound administration by tail flick method (reference value: 1.9 +/- 0.12 %). The note with it: route intraperitoneal.

On to `Cc1ccc(-c2nnc(S)n2/N=C/c2c[nH]nc2-c2ccc(Cl)cc2Cl)cn1`, for which the tail flick reaction time at 200 mg/kg in experiment [1] was found to be 2.98%. Also, the tail-flick reaction time at 200 mg/kg in experiment [2] was found to be 4.15%; in [4], 2.93%. In experiment [3], testing at 200 mg/kg gave an inhibition in vivo of 3.5%. Moreover, the MIC was 6.25 mg/L (≈ 14.5 µM) in experiment [5]; 1.61 mg/L (≈ 3.75 µM) in [6]; 3.12 mg/L (≈ 7.26 µM) in experiment [7]; 1.61 mg/L (≈ 3.75 µM) in [8]; 3.12 mg/L (≈ 7.26 µM) in [9].

As for `Clc1cc(Cl)c2oc(N/N=C/c3c[nH]nc3-c3cc(Cl)sc3Cl)nc2c1`, the tail flick reaction time at 200 mg/kg in experiment [1] was found to be 3.1%. Further, the tail-flick reaction time at 200 mg/kg in [2] was found to be 3.07%; in experiment [4], 2.98%. The inhibition in vivo at 200 mg/kg in experiment [3] is 3.03%. Besides, the MIC came out at 12.5 mg/L (≈ 28 µM) in [5]; 3.12 mg/L (≈ 6.99 µM) in [6]; 3.12 mg/L (≈ 6.99 µM) in experiment [7]; 6.25 mg/L (≈ 14 µM) in experiment [8]; 3.12 mg/L (≈ 6.99 µM) in experiment [9].

Consider `Clc1cc(Cl)c2oc(N/N=C/c3c[nH]nc3-c3ccc(-c4ccccc4)cc3)nc2c1`, for which, in experiment [1], the tail flick reaction time at 200 mg/kg amounted to 2.95%. Further, the tail-flick reaction time at 200 mg/kg is 2.77% in experiment [2] and 2.43% in experiment [4]. Also, the inhibition in vivo at 200 mg/kg in experiment [3] was 2.65%. Moreover, the MIC in experiment [5] turned out to be 25 mg/L (≈ 55.8 µM); in experiment [6], 12.5 mg/L (≈ 27.9 µM); in experiment [7] it was 12.5 mg/L (≈ 27.9 µM); in experiment [8], 25 mg/L (≈ 55.8 µM); in [9], 12.5 mg/L (≈ 27.9 µM).

As for `CSc1ccc(-c2n[nH]cc2/C=N/NC(=O)CSc2nc3ccccc3o2)cc1`, the tail flick reaction time at 200 mg/kg in experiment [1] worked out at 3.83%. The values for the tail-flick reaction time at 200 mg/kg in experiment [2] and in experiment [4] were 3.53% and 3.05%, respectively. In addition, the inhibition in vivo at 200 mg/kg in [3] was determined as 3.15%. The MIC in [5] worked out at 12.5 mg/L (≈ 29.5 µM); in experiment [6], 6.25 mg/L (≈ 14.8 µM); in [7], 6.25 mg/L (≈ 14.8 µM); in experiment [8] it was 12.5 mg/L (≈ 29.5 µM); in experiment [9], 6.25 mg/L (≈ 14.8 µM).

For `O=C(CSc1nc2ccccc2o1)N/N=C/c1c[nH]nc1-c1ccc(Cl)cc1Cl`, the tail flick reaction time at 200 mg/kg in experiment [1] came out at 3.62%. Moreover, the tail-flick reaction time at 200 mg/kg in experiment [2] turned out to be 3.45%; in experiment [4] it was 2.27%. In experiment [3], this compound had an inhibition in vivo at 200 mg/kg of 3.38%. In addition, the MIC in experiment [5] came out at 12.5 mg/L (≈ 28 µM); in experiment [6], 6.25 mg/L (≈ 14 µM); in [7], 3.12 mg/L (≈ 7 µM); in [8], 6.25 mg/L (≈ 14 µM); in experiment [9], 12.5 mg/L (≈ 28 µM).

`Sc1nnc(COc2cccc3ccccc23)n1/N=C/c1c[nH]nc1-c1ccc(Cl)cc1Cl`: the tail flick reaction time at 200 mg/kg in experiment [1] was determined as 3.08%. Further, the tail-flick reaction time at 200 mg/kg in experiment [2] stood at 2.25%; in experiment [4], 2.85%. Besides, testing at 200 mg/kg in experiment [3] gave an inhibition in vivo of 2.93%. For the same compound, the MIC in experiment [5] was 12.5 mg/L (≈ 25.2 µM); in [6], 1.61 mg/L (≈ 3.26 µM); in experiment [7], 3.12 mg/L (≈ 6.31 µM); in experiment [8], 3.12 mg/L (≈ 6.31 µM); in experiment [9], 6.25 mg/L (≈ 12.6 µM).

Consider `CSc1ccc(-c2n[nH]cc2/C=N/Nc2nc3cc(Cl)cc(Cl)c3o2)cc1`, for which, in experiment [1], the tail flick reaction time at 200 mg/kg was 3.63%. Also, the tail-flick reaction time at 200 mg/kg in experiment [2] was 3.57%; in [4] it was 3.25%. This compound gave an inhibition in vivo at 200 mg/kg in [3] of 3.42%. Moreover, the MIC in experiment [5] is 25 mg/L (≈ 59.8 µM); in [6] it was 12.5 mg/L (≈ 29.9 µM); in [7], 12.5 mg/L (≈ 29.9 µM); in [8], 12.5 mg/L (≈ 29.9 µM); in [9], 6.25 mg/L (≈ 14.9 µM).

Turning to `O=C(CSc1nc2ccccc2o1)N/N=C/c1c[nH]nc1-c1cc(Cl)sc1Cl`, the tail flick reaction time at 200 mg/kg in [1] stood at 3.06%. Besides, the tail-flick reaction time at 200 mg/kg in experiment [2] came to 2.93%; in [4] it was 2.55%. The same compound gave an inhibition in vivo at 200 mg/kg in experiment [3] of 2.82%. The MIC was determined as 25 mg/L (≈ 55.3 µM) in [5]; 6.25 mg/L (≈ 13.8 µM) in [6]; 3.12 mg/L (≈ 6.91 µM) in experiment [7]; 3.12 mg/L (≈ 6.91 µM) in [8]; 6.25 mg/L (≈ 13.8 µM) in [9].

As for `CO/N=C(\C(=O)N[C@@H]1C(=O)N2C(C(=O)O)=C(CSc3nc(=O)c(O)nn3C)CS[C@H]12)c1csc(N)n1` [CEFTRIAXONE], the MIC was 1.61 mg/L (≈ 2.91 µM) in [6], 1.61 mg/L (≈ 2.91 µM) in [7], 1.61 mg/L (≈ 2.91 µM) in experiment [8] and 3.12 mg/L (≈ 5.63 µM) in experiment [9].

On to `CSc1ccc(-c2n[nH]cc2/C=N/n2c(S)nnc2-c2ccncc2)cc1`, for which the tail flick reaction time at 200 mg/kg in [1] worked out at 2.9%. For the same compound, the tail-flick reaction time at 200 mg/kg turned out to be 2.83% in experiment [2] and 2.62% in [4]. In addition, the inhibition in vivo at 200 mg/kg in experiment [3] amounted to 2.77%. In addition, the MIC in [5] amounted to 12.5 mg/L (≈ 31.8 µM); in experiment [6] it was 6.25 mg/L (≈ 15.9 µM); in experiment [7] it was 3.12 mg/L (≈ 7.94 µM); in experiment [8] it was 3.12 mg/L (≈ 7.94 µM); in experiment [9] it was 3.12 mg/L (≈ 7.94 µM).

Take `OC(Cn1cncn1)(Cn1cncn1)c1ccc(F)cc1F` [FLUCONAZOLE]: the lowest concentration to inhibit growth in experiment [5] (MIC) was 6.25 mg/L (≈ 20.4 µM).

For the compound `Sc1nnc(COc2cccc3ccccc23)n1/N=C/c1c[nH]nc1-c1cc(Cl)sc1Cl`, the tail flick reaction time at 200 mg/kg in experiment [1] was determined as 2.2%. Besides, the tail-flick reaction time at 200 mg/kg in experiment [2] turned out to be 2.28%; in [4], 2.67%. Besides, the inhibition in vivo at 200 mg/kg in experiment [3] is 2.52%. Also, the MIC in experiment [5] is 6.25 mg/L (≈ 12.5 µM); in experiment [6], 1.61 mg/L (≈ 3.22 µM); in experiment [7] it was 3.12 mg/L (≈ 6.23 µM); in [8] it was 1.61 mg/L (≈ 3.22 µM); in experiment [9], 1.61 mg/L (≈ 3.22 µM).

Take `Clc1ccc(-c2n[nH]cc2/C=N/Nc2nc3cc(Cl)cc(Cl)c3o2)c(Cl)c1`: the tail flick reaction time at 200 mg/kg in experiment [1] is 3.2%. The results for the tail-flick reaction time at 200 mg/kg in experiment [2] and in experiment [4] were 3.05% and 2.75%, respectively. This compound also came in with an inhibition in vivo at 200 mg/kg in [3] of 2.92%. In addition, the MIC in [5] amounted to 12.5 mg/L (≈ 28.3 µM); in [6], 3.12 mg/L (≈ 7.08 µM); in experiment [7], 12.5 mg/L (≈ 28.3 µM); in [8], 6.25 mg/L (≈ 14.2 µM); in experiment [9], 12.5 mg/L (≈ 28.3 µM).

For `O=C(CSc1nc2ccccc2o1)N/N=C/c1c[nH]nc1-c1ccc(-c2ccccc2)cc1`, the tail flick reaction time at 200 mg/kg in experiment [1] came out at 3.63%. For the same compound, the tail-flick reaction time at 200 mg/kg in experiment [2] turned out to be 3.43%; in [4], 3.13%. Moreover, the inhibition in vivo at 200 mg/kg in [3] came out at 3.27%. The MIC in experiment [5] stood at 25 mg/L (≈ 55.1 µM); in experiment [6] it was 12.5 mg/L (≈ 27.6 µM); in experiment [7], 25 mg/L (≈ 55.1 µM); in [8] it was 12.5 mg/L (≈ 27.6 µM); in experiment [9], 12.5 mg/L (≈ 27.6 µM).

For `CC(C)=CCN1CC[C@]2(C)c3cc(O)ccc3C[C@H]1[C@H]2C` [(+)-PENTAZOCINE], the inhibition in vivo at 2 mg/kg amounted to 2.22% in experiment [10], 2.18% in experiment [11], 2.17% in experiment [12] and 1.9% in [13].
